According to ChEMBL document CHEMBL4007489, “First Bispecific Inhibitors of the Epidermal Growth Factor Receptor Kinase and the NF-κB Activity As Novel Anticancer Agents” (J Med Chem, 2017):
Calls of active or inactive are those of the source. The rule behind the calls is not given here.

Tests used:
[1] = biological target: T1, Proteasome component C5 (Homo sapiens) (UniProt P20618); assay: Inhibition of caspase like activity of 26S proteasome derived from human MDA-MB-231 cells at 50 uM
T1 sequence (whole entry): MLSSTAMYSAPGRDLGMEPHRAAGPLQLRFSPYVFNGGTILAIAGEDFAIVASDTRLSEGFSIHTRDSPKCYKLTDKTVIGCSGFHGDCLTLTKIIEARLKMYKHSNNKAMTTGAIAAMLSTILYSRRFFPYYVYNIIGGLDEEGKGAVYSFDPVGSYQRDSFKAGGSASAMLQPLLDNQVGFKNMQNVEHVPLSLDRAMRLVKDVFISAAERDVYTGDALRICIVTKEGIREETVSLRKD
Procedure, shortened: (§1)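 Total protein extract from MDA-MB-231 cells served as the source of 26S proteasome. Trypsin-like, chymotrypsin-like and caspase-like activities were each measured with a specific fluorigenic peptide substrate.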

[2] = biological target: Transcription factor p65 (Homo sapiens) (UniProt Q04206); assay: Inhibition of IL-1beta-stimulated nuclear translocation of GFP-tagged NF-kappaB-p65 (unknown origin) expressed in CHO cells at 15 uM preincubated with IL-1beta for 30 mins followed by compound addition in presence of Pluronic F127 by fluorescence assay; format: cell-based
A549 = assay: cells; format: functional; settings: Homo sapiens, A549, 48 h
cells = format: cell-based; settings: Homo sapiens, U-937
[3] = biological target: T2, Proteasome Macropain subunit MB1 (Homo sapiens) (UniProt P28074); assay: Inhibition of chymotrypsin like activity of 26S proteasome derived from human MDA-MB-231 cells at 50 uM; procedure, shortened: as §1
T2 sequence (whole entry): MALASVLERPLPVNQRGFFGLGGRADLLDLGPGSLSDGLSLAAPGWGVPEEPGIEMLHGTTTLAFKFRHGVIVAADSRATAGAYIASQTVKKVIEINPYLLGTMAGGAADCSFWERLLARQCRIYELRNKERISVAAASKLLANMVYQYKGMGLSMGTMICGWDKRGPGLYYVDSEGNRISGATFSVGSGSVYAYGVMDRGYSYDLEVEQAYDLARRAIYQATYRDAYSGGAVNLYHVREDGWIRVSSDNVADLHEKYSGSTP

[4] = biological target: Proteasome Macropain subunit (Homo sapiens) (UniProt P49721); assay: Inhibition of trypsin like activity of 26S proteasome derived from human MDA-MB-231 cells at 50 uM; procedure, shortened: as §1
Homo sapiens [5] = species: Homo sapiens; settings: at 10 µM
[6] = biological target: T3, MAP kinase-interacting serine/threonine-protein kinase 2 (Homo sapiens, UniProt Q9HBH9); assay: Inhibition of human full length N-terminal GST-tagged MNK2 expressed in baculovirus expression system
Target sequence in this assay (Q9HBH9 whole entry): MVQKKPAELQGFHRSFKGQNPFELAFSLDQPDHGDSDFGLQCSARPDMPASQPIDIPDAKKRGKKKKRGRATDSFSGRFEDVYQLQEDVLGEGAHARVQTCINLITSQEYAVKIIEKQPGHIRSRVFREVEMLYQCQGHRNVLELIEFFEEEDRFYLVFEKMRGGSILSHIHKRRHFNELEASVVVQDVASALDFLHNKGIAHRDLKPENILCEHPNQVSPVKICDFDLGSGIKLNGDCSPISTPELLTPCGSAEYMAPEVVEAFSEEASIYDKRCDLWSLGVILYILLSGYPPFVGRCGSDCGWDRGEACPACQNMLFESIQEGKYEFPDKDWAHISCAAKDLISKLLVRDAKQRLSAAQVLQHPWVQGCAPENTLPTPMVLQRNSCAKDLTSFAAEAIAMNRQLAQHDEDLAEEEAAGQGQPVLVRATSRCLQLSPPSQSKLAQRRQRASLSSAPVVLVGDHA

[7] = biological target: Transcription factor p65 (Homo sapiens) (UniProt Q04206); assay: Inhibition of TNFalpha-stimulated DNA binding activity of NF-kappaB-p65 in nuclear extracts of human MDA-MB-231 cells at 2.5 to 15 uM incubated for 12 hrs followed by TNFalpha stimulation measured after 20 mins by ELISA
Procedure, shortened: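 MDA-MB-231 cells exposed to compound or DMSO for 12 h, then TNFα (20 ng/mL final) for 20 min at 37 °C. Cells washed with ice-cold PBS, nuclear extracts prepared, protein measured by Bradford. 5 μg nuclear protein incubated on immobilized NF-κB response-element oligonucleotide, bound p65 detected by primary antibody and HRP secondary, absorbance 450 nm. Binding specificity checked with competing free oligonucleotide. Triplicates.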

[8] = biological target: Transcription factor p65 (Homo sapiens) (UniProt Q04206); assay: Inhibition of NF-kappaB-p65 binding to NF-kappaB response element oligonucleotide in nuclear extracts of 12 hrs compound pre-treated human MDA-MB-231 cells at 2.5 to 15 uM by ELISA
Procedure, shortened: (§2)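 MDA-MB-231 cells treated with compound or DMSO for 12 h; in some runs TNFα (20 ng/mL final) added for a further 20 min at 37 °C. Nuclear extracts prepared on ice and protein measured by Bradford. 5 μg of extract incubated on plate-immobilized NF-κB response element oligonucleotide. Bound complexes detected with anti-p65 primary and HRP secondary antibody, read at 450 nm. Specificity checked by competition with free oligonucleotide; triplicates.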

in vitro [9] = settings: chinese hamster, CHO-K1 cells
Homo sapiens [10] = species: Homo sapiens; settings: at 2.5 to 15 µM
[11] = biological target: T3, MAP kinase-interacting serine/threonine-protein kinase 2; assay: Inhibition of human full length N-terminal GST-tagged MNK2 expressed in baculovirus expression system at 5 uM
Target sequence in this assay (Q9HBH9 whole entry, looked up): as the sequence (Q9HBH9 whole entry) above

[12] = biological target: Transcription factor p65 (Homo sapiens) (UniProt Q04206); assay: Inhibition of IL-1beta-stimulated nuclear translocation of GFP-tagged NF-kappaB-p65 (unknown origin) expressed in CHO cells at 15 uM preincubated with IL-1beta for 30 mins followed by compound addition by fluorescence assay; format: cell-based
[13] = biological target: Serine/threonine-protein kinase pim-1 (Homo sapiens, UniProt P11309); assay: Inhibition of human recombinant full length His-tagged PIM-1 expressed in baculovirus expression system
in vitro [14] = settings: human, HUVEC
[15] = biological target: Receptor tyrosine-protein kinase erbB-4 (Homo sapiens) (UniProt Q15303); assay: Inhibition of N-terminal GST-tagged human recombinant ERBB4 expressed in baculovirus expression system at 5 uM
[16] = biological target: Transcription factor p65 (Homo sapiens) (UniProt Q04206); assay: Inhibition of TNFalpha-stimulated DNA binding activity of NF-kappaB-p65 in human MDA-MB-231 cells at 2.5 to 15 uM incubated for 12 hrs followed by TNFalpha stimulation measured after 20 mins by ELISA; format: cell-based; procedure, shortened: as §2
MDA-MB-231 [17] = assay: cells; format: functional; settings: Homo sapiens, MDA-MB-231, 48 h
[18] = Selectivity ratio of GI50 for HUVEC to GI50 for human MDA-MB-231 cells
[19] = Selectivity ratio of GI50 for CHOK1 cells to GI50 for human A549 cells
[20] = biological target: T4, Epidermal growth factor receptor (Homo sapiens, UniProt P00533); settings: at 150 nM
[21] = biological target: T4, Epidermal growth factor receptor; assay: biochemical; format: cell-based
[22] = Selectivity ratio of GI50 for HUVEC to GI50 for human A549 cells
[23] = Selectivity ratio of GI50 for CHOK1 cells to GI50 for human MDA-MB-231 cells
MDA-MB-231 [24] = assay: Potency index, ratio of gefitinib GI50 to compound GI50 for human MDA-MB-231 cells; format: functional

Chain of Transcription factor p65 (Homo sapiens) (Q04206 whole entry): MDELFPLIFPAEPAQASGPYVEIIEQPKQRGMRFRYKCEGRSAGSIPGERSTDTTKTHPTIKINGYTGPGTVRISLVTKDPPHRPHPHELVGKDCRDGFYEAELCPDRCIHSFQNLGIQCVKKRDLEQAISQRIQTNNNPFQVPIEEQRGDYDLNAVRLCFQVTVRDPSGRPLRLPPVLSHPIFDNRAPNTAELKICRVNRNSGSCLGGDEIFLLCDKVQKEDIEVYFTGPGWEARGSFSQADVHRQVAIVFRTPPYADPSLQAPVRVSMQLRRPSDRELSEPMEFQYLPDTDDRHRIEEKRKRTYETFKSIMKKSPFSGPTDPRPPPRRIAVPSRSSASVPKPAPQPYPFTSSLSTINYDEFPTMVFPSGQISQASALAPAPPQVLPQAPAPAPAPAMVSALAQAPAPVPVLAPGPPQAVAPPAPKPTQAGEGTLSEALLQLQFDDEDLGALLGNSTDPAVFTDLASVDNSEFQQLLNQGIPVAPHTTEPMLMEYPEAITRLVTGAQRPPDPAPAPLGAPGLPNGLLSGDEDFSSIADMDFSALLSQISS
T4 sequence (P00533 whole entry): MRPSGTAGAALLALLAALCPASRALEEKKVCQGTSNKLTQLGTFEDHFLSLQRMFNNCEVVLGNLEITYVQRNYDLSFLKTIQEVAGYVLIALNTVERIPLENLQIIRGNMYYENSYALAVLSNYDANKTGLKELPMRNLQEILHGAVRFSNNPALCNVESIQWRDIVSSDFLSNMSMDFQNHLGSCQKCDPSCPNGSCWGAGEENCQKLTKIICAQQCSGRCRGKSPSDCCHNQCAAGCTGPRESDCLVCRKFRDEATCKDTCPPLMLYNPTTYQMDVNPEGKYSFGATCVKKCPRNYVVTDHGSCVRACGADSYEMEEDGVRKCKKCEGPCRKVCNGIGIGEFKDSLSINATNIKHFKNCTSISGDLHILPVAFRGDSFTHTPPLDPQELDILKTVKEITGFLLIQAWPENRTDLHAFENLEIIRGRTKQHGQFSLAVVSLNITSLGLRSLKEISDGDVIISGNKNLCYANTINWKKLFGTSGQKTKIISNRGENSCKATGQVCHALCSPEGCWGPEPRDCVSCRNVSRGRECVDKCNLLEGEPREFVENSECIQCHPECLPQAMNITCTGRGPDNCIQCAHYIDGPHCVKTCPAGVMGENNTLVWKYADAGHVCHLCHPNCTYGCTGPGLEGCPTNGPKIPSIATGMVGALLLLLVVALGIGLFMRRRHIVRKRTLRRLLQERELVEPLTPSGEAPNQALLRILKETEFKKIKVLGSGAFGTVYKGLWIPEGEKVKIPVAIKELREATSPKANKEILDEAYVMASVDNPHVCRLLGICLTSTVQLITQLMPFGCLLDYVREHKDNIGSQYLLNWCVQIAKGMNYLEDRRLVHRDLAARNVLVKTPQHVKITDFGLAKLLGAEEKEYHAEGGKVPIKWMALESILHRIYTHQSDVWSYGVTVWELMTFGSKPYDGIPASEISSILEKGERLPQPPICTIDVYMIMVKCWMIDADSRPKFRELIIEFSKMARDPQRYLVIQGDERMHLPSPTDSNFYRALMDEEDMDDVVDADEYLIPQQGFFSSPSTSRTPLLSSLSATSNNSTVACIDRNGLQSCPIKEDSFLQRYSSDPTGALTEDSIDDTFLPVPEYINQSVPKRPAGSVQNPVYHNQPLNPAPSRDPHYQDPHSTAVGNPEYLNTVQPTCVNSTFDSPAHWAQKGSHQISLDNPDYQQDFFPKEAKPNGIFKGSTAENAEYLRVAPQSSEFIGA
Chain of Proteasome Macropain subunit (Homo sapiens) (P49721 whole entry): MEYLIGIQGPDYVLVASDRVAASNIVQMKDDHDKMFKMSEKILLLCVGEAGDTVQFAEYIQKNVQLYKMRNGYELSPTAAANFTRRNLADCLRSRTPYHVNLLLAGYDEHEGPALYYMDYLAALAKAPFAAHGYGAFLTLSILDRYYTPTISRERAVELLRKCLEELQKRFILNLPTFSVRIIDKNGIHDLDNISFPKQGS
Chain of Serine/threonine-protein kinase pim-1 (P11309 whole entry): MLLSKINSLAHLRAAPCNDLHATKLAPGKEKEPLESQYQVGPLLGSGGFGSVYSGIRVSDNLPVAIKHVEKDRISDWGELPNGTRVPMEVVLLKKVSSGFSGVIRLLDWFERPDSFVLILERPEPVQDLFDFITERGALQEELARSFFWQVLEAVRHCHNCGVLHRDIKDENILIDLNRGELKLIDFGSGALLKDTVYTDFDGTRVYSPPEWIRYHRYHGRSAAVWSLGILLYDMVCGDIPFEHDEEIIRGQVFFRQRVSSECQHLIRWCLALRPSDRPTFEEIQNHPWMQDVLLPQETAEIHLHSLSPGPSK
Chain of Receptor tyrosine-protein kinase erbB-4 (Homo sapiens) (Q15303 whole entry): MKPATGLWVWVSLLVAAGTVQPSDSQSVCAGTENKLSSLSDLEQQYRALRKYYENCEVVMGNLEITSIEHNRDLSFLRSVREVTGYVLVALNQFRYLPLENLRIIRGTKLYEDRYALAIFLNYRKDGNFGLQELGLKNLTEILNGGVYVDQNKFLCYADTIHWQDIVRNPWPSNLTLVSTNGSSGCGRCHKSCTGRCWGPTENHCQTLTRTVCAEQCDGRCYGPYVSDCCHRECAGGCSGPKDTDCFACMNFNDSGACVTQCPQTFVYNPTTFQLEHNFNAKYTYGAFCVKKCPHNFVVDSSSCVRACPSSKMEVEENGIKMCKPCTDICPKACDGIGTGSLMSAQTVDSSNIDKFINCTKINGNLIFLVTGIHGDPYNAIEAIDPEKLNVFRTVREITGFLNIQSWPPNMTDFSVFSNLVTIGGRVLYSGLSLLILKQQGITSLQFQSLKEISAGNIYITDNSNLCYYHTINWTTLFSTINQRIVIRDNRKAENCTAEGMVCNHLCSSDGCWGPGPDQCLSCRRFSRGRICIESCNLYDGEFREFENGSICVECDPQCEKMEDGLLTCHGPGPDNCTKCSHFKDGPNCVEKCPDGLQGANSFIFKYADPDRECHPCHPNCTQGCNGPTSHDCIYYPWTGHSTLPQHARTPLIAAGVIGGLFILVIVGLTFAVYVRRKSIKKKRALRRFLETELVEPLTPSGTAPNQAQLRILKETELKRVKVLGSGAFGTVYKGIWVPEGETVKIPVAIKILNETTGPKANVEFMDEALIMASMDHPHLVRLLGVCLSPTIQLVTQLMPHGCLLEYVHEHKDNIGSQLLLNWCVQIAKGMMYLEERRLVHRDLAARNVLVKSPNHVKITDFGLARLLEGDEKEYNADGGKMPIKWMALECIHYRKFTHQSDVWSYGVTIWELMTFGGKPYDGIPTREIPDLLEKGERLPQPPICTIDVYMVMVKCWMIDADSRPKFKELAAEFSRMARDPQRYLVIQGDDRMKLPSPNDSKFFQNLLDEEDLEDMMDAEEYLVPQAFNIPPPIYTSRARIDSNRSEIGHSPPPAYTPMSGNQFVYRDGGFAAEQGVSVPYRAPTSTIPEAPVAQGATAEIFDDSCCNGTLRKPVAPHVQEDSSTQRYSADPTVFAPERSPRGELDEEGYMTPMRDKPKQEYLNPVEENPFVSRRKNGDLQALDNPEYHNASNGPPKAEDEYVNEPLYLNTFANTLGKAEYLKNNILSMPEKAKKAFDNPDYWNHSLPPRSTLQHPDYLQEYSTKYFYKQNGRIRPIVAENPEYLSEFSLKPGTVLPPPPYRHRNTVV

Row | inhibition [1] | inhibition [2] | GI50 (A549) [µM] | IC50 (cells) [µM] | inhibition [3] | inhibition [4] | GI50 at 48 h (in vitro [9]) [µM] | inhibition [12] | GI50 at 48 h (in vitro [14]) [µM] | GI50 (MDA-MB-231 [17]) [µM] | Structure (SMILES) | inhibition (Homo sapiens [5]) [%] | further results
1 | inactive | inactive | 1.6 | 1.9 | inactive | inactive | 25.7 | inactive | 11.5 | 2.1 | S=C(Nc1cccc(Cl)c1)Nc1ccc2ncnc(Nc3cccc(Br)c3)c2c1 | 97.4 | IC50 [6]: 2.7 µM; inhibition [7]: inactive; inhibition [8]: inactive; inhibition (Homo sapiens [10]): Dose-dependent effect; inhibition [11]: 78%; IC50 [13]: 1.2 µM; inhibition [15]: 54%; inhibition [16]: inactive
2 | inactive | inactive | 1 | 1 | inactive | inactive | 52.1 | inactive | 14.8 | 0.3 | Fc1ccc(NC(=S)Nc2ccc3ncnc(Nc4cccc(Br)c4)c3c2)cc1Cl | 100 | RatioGI50 [18]: 49.3; RatioGI50 [19]: 52.1; inhibition [20]: 74.1%; IC50 [21]: 0.0253 µM; RatioGI50 [22]: 14.8; RatioGI50 [23]: 173.7; RatioGI50 (MDA-MB-231 [24]): >35
